The source made the active and inactive calls. The calls are words filed in the database; no cut-off is given here.

The test system of assay [1] is Mel-Ab. As to the kind of experiment: Cytotoxicity against mouse Mel-Ab cells at 1 to 100 uM after 24 hrs by crystal violet assay. It is filed as functional, cell-based. In a few lines:
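Mel-Ab (spontaneously immortalized mouse melanocytes; DMEM, 10% FBS, 100 nM TPA, 1 nM CT, 37 °C, 5% CO2) exposed 24 h to 1, 10, 50, 100 µM. Crystal violet staining (0.1% in 10% ethanol, 5 min, room temperature), four water rinses, dye extracted with 95% ethanol, absorbance read at 590 nm.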

Assay [2] relates to Mel-Ab. As to the kind of experiment: Inhibition of melanin synthesis in mouse Mel-Ab cells assessed as reduction in melanin synthesis at 1 to 100 uM after 4 hrs by phase-contrast microscopy. The assay is classed as functional, cell-based. The settings on record: in the assay text read “4 days” for “4 hrs”. The essentials:
(§1)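 Mel-Ab melanocytes in TPA/CT-supplemented DMEM given 1–100 µM for four days. Cells photographed under phase contrast. Pellets then dissolved in 1 N NaOH, 100 °C, 30 min, spun 16000g for 20 min, supernatant OD read at 400 nm. Mean ± SD of three replicate experiments, compared with untreated control.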

Assay [3] has as its system Mel-Ab. As to the kind of experiment: Inhibition of melanin synthesis in mouse Mel-Ab cells assessed as in melanin content after 4 hrs by ELISA. The assay is classed as functional, cell-based. The settings on record: in the assay text read “4 days” for “4 hrs”. In a few lines:
as §1

The subject of assay [4] is Mel-Ab. Nature of the assay: Induction of ERK activity in 24 hrs serum starved mouse Mel-Ab cells at 50 uM by Western blot analysis. It is filed as cell-based. In a few lines:
(§2)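 Mel-Ab cells serum-starved 24 h, then given 50 µM for the indicated times up to 360 min. Whole-cell lysates run at 10 µg protein per lane by SDS-PAGE and blotted on PVDF. Probed with 1:1000 antibodies to phospho-ERK, phospho-Akt, MITF and tyrosinase; actin served as loading control.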
(In western blotting, separated proteins are transferred to a membrane and probed.)

For assay [5], the target named is T1, Microphthalmia-associated transcription factor (Mus musculus) (UniProt Q08874).
T1 sequence (whole entry): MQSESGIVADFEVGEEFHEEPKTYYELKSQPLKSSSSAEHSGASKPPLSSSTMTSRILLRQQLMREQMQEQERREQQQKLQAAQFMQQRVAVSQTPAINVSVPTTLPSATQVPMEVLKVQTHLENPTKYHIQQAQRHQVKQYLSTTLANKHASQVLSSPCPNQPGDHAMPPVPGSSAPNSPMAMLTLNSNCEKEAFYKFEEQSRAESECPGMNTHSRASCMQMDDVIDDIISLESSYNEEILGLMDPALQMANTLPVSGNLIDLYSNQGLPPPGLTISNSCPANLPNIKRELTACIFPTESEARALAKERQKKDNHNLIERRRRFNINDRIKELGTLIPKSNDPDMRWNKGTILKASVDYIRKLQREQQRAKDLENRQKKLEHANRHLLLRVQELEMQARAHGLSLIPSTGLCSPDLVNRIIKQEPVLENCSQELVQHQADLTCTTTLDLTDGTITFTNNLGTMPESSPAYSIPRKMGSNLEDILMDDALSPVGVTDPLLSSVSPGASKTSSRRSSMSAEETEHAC
As to the kind of experiment: Down regulation of MITF activity in 24 hrs serum starved mouse Mel-Ab cells at 50 uM measured after 60 to 360 mins by Western blot analysis. The assay is classed as cell-based. In a few lines:
as §2

The test system of assay [6] is Mel-Ab. As to the kind of experiment: Reduction of MITF level in 24 hrs serum starved mouse Mel-Ab cells at 50 uM measured after 24 to 72 mins by Western blot analysis. The assay is classed as functional. The settings on record: in the assay text read “24 to 72 hrs” for “24 to 72 mins”. The essentials:
(§3)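 Mel-Ab cells cultured 24–72 h with 50 µM. Whole-cell lysates (10 µg protein/lane) analysed by Western blot for MITF and tyrosinase, with actin as loading control.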

Assay [7] concerns Mel-Ab. As to the kind of experiment: Reduction of tyrosinase protein level in 24 hrs serum starved mouse Mel-Ab cells at 50 uM measured after 24 to 72 mins by Western blot analysis. It is filed as functional. The settings on record: in the assay text read “24 to 72 hrs” for “24 to 72 mins”. In a few lines: as §3
Assay [8] can be described thus: Inhibition of melanin synthesis in mouse Mel-Ab cells assessed as reduction in melanin synthesis at 50 uM after 4 hrs by phase-contrast microscopy in presence of PD-98059 ERK pathway inhibitor. It is filed as functional, cell-based. The settings on record: in the assay text read “4 days” for “4 hrs”. The essentials: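 Mel-Ab cells pretreated 1 h with 20 µM PD98059, then cultured four days with 50 µM compound. Phase-contrast photography, then melanin read as OD 400 nm after dissolving pellets in 1 N NaOH at 100 °C. Triplicate determinations, mean ± SD.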

For assay [9], the system named is Mel-Ab. Nature of the assay: Reduction of MITF level in 24 hrs serum starved mouse Mel-Ab cells […] measured after 3 hrs followed by MG132 proteasome inhibitor for 1 hr by Western blot analysis. The assay is classed as functional. In a few lines: (§4)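 After serum starvation, Mel-Ab cells pretreated 1 h with 25 µg/mL cycloheximide, then 1 h with 25 µM MG132 and/or 100 µM chloroquine, then 3 h with 50 µM compound. MITF detected by Western blot of whole-cell lysates.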

In assay [10] the test system is Mel-Ab. As to the kind of experiment: Reduction of MITF level in 24 hrs serum starved mouse Mel-Ab cells […] measured after 3 hrs followed by chloroquine lysosomal proteolysis inhibitor for 1 hr by Western blot analysis. The assay is classed as functional. The essentials:
as §4

Assay [11] deals with Mel-Ab. Nature of the assay: Reduction of MITF level in 24 hrs serum starved mouse Mel-Ab cells at 25 ug/ml measured after 3 hrs followed by MG132/chloroquine for 1 hr by Western blot analysis. The assay is classed as functional. The settings on record: 50 uM, in the assay text read “50 uM” for “25 ug/ml”. The essentials:
as §4

Assay [12] has as its system Mel-Ab. Nature of the assay: Induction of ERK activity in 24 hrs serum starved mouse Mel-Ab cells at 50 uM by Western blot analysis in presence of PD-98059. It is filed as cell-based.
Assay [13] deals with T2, Tyrosinase (Mus musculus) (UniProt P11344).
T2 sequence (whole entry): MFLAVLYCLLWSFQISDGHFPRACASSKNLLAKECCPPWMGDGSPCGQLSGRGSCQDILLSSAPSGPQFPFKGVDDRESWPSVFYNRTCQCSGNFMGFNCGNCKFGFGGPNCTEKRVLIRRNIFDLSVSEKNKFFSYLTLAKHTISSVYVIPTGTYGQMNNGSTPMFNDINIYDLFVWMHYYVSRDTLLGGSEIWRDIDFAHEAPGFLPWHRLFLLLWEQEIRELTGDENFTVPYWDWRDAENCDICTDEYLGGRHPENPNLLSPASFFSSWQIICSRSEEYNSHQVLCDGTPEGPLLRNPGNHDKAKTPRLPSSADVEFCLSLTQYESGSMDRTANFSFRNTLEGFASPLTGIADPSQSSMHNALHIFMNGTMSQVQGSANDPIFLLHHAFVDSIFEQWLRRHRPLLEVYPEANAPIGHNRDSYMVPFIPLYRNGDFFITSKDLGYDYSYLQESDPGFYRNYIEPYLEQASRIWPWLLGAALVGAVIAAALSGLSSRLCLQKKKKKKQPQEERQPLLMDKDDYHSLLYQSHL
As to the kind of experiment: Inhibition of tyrosinase activity in mouse Mel-Ab cells assessed as inhibition of melanogenesis at 1 to 100 uM by ELISA.

The subject of assay [14] is Mel-Ab. Nature of the assay: Reduction of MITF level in 24 hrs serum starved mouse Mel-Ab cells at 50 uM measured after 3 hrs by Western blot analysis in presence of PD-98059.

Regarding `CC1(C)Oc2cc3oc(=O)ccc3cc2C[C@@H]1OC(=O)/C=C/c1ccccc1`, the result in [1], in assay [8], in assay [9], in [10], in [12] and in [14] was inactive. For the same compound, the result in assay [2], in assay [4], in assay [5], in [6], in assay [7] and in assay [11] was Active. Also, in [13], the result was Active. In [3], the Activity result was “Dose-dependent effect”.

The values above are taken from ChEMBL document CHEMBL1158586, “Hypopigmentary action of dihydropyranocoumarin D2, a decursin derivative, as a MITF-degrading agent” (J Nat Prod, 2010).
